Screening results deposited in PubChem BioAssay by The Scripps Research Institute Molecular Screening Center.
Only some compounds are listed: those with a hit (about 2% of all), similar ones and a draw of the others.
CHRM1 agonist: agonists of human M1 muscarinic receptor | P11229 | CHO-K1 hM1, Fluo-8 calcium fluorescence, agonist mode; 0% DMSO, 100% acetylcholine EC100 | activation, % at 3 µM | 360,000 compounds, 0.33% hits;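 active = activation above the run's mean compound activation plus 3 SD, cut at about 16% in these data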;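 also: peak over basal fluorescence ratio within a 140 s kinetic read after compound addition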
Target sequence (P11229 whole entry, looked up): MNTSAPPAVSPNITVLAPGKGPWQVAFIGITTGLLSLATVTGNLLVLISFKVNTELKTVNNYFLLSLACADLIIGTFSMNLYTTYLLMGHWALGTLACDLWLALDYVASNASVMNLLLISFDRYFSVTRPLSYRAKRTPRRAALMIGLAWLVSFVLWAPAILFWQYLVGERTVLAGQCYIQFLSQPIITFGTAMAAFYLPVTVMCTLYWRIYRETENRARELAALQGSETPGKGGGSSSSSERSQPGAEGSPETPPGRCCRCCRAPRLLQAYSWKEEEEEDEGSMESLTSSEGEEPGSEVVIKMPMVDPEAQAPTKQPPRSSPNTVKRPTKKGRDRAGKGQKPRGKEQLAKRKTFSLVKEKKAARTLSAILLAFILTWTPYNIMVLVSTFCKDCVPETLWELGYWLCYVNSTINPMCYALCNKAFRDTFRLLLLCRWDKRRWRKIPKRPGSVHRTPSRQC
M1 antag: blocks human M1 muscarinic receptor; P11229; CHO-K1 hM1, Fluo-8 calcium fluorescence, ACh EC80 antagonist; inhibition, % at 3 µM; 360,000 compounds, 1.3% hits;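 active = percent inhibition above its own plate's cutoff, namely the mean of that plate's compound wells plus 3 SD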;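 also: peak over basal fluorescence ratio during 140 s after agonist addition; 0% = ACh EC80 plus DMSO and 100% = DMSO alone without agonist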
M5 PAM: CHRM5 positive allosteric modulation; CHO-K1 hM5, Fluo-8 calcium, ACh EC20 PAM; 0% = ACh EC20, 100% = ACh EC100; P08912; 360,000 compounds, 0.3% hits; activation, % at 3 µM; AID 624038;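 active = activation above the run cutoff, the mean activation of all test compounds plus 3 SD, cut at about 18% in these data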
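Measured by: Fluo-8 calcium fluorescence; material: human M5 receptor in CHO-K1 cells; schedule: Post-acetylcholine fluorescence recording 140 s; benchmarks: low control EC20 acetylcholine (0%), high control EC100 acetylcholine (100%); read-out: Max/basal fluorescence ratio as % of EC20–EC100 ACh window; compound: single dose, 3 µM nominal final test concentration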
CHRM5 agonist: agonists of human muscarinic M5 receptor (CHRM5); P08912; 360,000 compounds, 0.19% hits; activation, % at 3 µM; CHO-K1 hM5 cells, Fluo-8 calcium fluorescence; 0% DMSO wells, 100% maximal acetylcholine response;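 active = activation above the run's mean over test compounds plus 3 SD, cut at about 23% in these data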;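 also: signal is peak over basal fluorescence ratio across the kinetic read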
M5 antag: antagonists of human muscarinic M5 receptor (CHRM5); P08912; CHO-hM5 cells, Fluo-8 calcium fluorescence, ACh EC80; inhibition, % at 3 µM; 360,000 compounds, 0.59% hits; AID 624040;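 active = inhibition above a per-plate cutoff, the mean of that plate's test compounds plus 3 SD, cut at about 27% in these data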;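 also: 0% = acetylcholine EC80 with DMSO and 100% = DMSO without agonist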
CHRM1 PAM: human CHRM1 positive allosteric modulation | activation, % at 3 µM | CHO-K1 hM1, Fluo-8 calcium fluorescence, ACh EC20; 0% = ACh EC20, 100% = maximal ACh | P11229 | AID 588819 | 360,000 compounds, 0.088% hits; in the data active = activation above about 19%, passing the limit was not always enough
Active calls of the source: *; nt = not tested or not shown.

SMILES	CHRM1 agonist	M1 antag	M5 PAM	CHRM5 agonist	M5 antag	CHRM1 PAM
CC(=O)c1cn(S(=O)(=O)c2ccccc2)c2ccccc12	-7.7	2.8	-8.4	-4.8	9.3	5.3
CN1C2CCC1CC(OC(c1ccccc1)c1ccccc1)C2 (centres undefined)	nt	nt	-33.4	-17.8	99.1*	nt
CCCN(CCC)S(=O)(=O)c1ccc(C(=O)Nc2c(C)n(C)n(-c3ccccc3)c2=O)cc1	-6.1	38.9*	-0.8	2.2	5.6	0.0
COC(=O)c1ccc(N)nc1	21.5*	-2.4	-0.4	12.3	-2.1	-1.0
COc1ccccc1CCn1cnc(Cc2ccccc2)c1C(C)C	nt	nt	-22.6	-1.8	12.9	nt
COc1c(F)c(F)c(C(=O)Nc2ccccc2N2CCN(C(C)=O)CC2)c(F)c1F	-4.3	-17.4	-2.2	-2.6	-2.0	1.5
c1ccc(CNc2ncnc3c2oc2ccccc23)nc1	-4.8	-7.8	-3.9	1.4	-0.3	7.9
Clc1ccc(NN(Cc2ccncc2)c2ccc(Cl)cc2)cc1	-8.3	2.8	-9.2	-2.4	3.2	-7.2
CN(C1CCCCC1)S(=O)(=O)c1ccc(S(=O)(=O)N2CCCC2)cc1	-3.3	32.4*	-10.2	-0.3	12.6	-23.7
CCOC(=O)COc1ccc(S(=O)(=O)N2CCN(c3ccccc3F)CC2)cc1	-2.0	-2.6	-4.8	3.7	5.9	4.4
COc1ccc(OC)c(C(=O)Cn2c3[n+](c4ccc(C(F)(F)F)cc42)CCCCC3)c1	-3.2	0.1	7.6	1.8	0.6	1.5
CCC(C(=O)Nc1c(C)cccc1C)n1c(-c2ccc(-c3ccccc3)cc2)nc2ccccc21 (centres undefined)	nt	nt	7.5	1.5	-2.8	nt
O=C(Nc1ccc(Cl)c(Cl)c1)Nc1ccon1	4.2	23.9*	-21.0	7.8	10.4	-14.9
C[C@H](CO)N1C[C@H](C)[C@@H](CN(C)C(=O)Nc2ccc3c(c2)OCO3)Oc2c(NC(=O)Nc3ccc4c(c3)OCO4)cccc2C1=O	-3.3	36.0*	-24.5	2.2	22.7	-16.0
O=c1c2ccc([N+](=O)[O-])cc2ncn1CCOc1ccccc1	-0.6	36.4*	-21.6	-0.7	12.3	-11.9
O=C(/C=C/[C@H]1O[C@@H](n2cnc3c(NC(=O)c4ccccc4)ncnc32)[C@H](O)[C@@H]1O)NCc1ccc2c(c1)OCO2	-0.8	-15.2	-1.1	2.9	-0.7	9.9
CCCC#Cc1cnc2c(c1)C(=O)N([C@H](C)CO)C[C@H](C)[C@@H](CN(C)C(=O)CCN1CCCCC1)O2	-11.1	45.4*	-20.4	-2.1	1.4	-25.3
COc1cccc(C2SCC(=O)N2c2ccc(Br)cc2)c1OC (centres undefined)	-10.9	73.6*	-19.8	-8.1	34.7*	-26.9
Cc1ccc(-c2cc(C(=O)Nc3cnn(C45CC6CC(CC(C6)C4)C5)c3)no2)cc1	5.3	-3.1	4.3	1.9	-2.6	11.6
COC(=O)CCCn1cc(CN2CC(N3CCN(C4CCN(C)CC4)CC3)CS2(=O)=O)nn1 (centres undefined)	nt	nt	-2.6	0.8	2.4	nt
CC1CCC(C(C)C)C(OC(=O)Cn2c(-c3ccc(Br)cc3)[n+](C)c3ccccc32)C1 (centres undefined)	-15.8	23.0*	-10.5	-11.9	10.6	-29.0
O=c1oc2c(O)cccc2cc1-c1nc2ccccc2[nH]1	17.9*	9.7	-6.8	7.0	7.7	-8.6
COc1ccccc1Cc1c(C2CCCCC2)nc2c3ccccc3ccn12	nt	nt	18.3*	-2.6	1.0	nt
COc1cccc(S(=O)(=O)N(C)C[C@@H]2Oc3ncc(C#CCN(C)C)cc3C(=O)N([C@H](C)CO)C[C@H]2C)c1	-9.8	48.7*	-2.6	-1.5	-3.3	-31.0
Cc1ccccc1-c1nc(NC(C)C)nc2ccsc12	-8.6	1.7	-11.1	-4.3	-10.2	-9.9
O=C(Nc1ccccc1N1CCN(c2ccc(F)cc2)CC1)C12CC3CC(CC(C3)C1)C2	-0.1	-12.9	19.9*	-4.2	1.3	12.5
CCN(CC)CCNC(=O)c1ccc(NC(=O)c2cccc(S(=O)(=O)N3CCc4ccccc43)c2)cc1	-7.3	100.2*	-30.8	-8.1	83.3*	-26.2
